In ChEMBL document CHEMBL1150355, “Design and evaluation of a novel series of 2,3-oxidosqualene cyclase inhibitors with low systemic exposure, relationship between pharmacokinetic properties and ocular toxicity” (Bioorg Med Chem, 2008):
Activity calls are given as the source filed them. The calls are words filed in the database; no cut-off is given here.

Tests used:
[1] = target: T1, Lanosterol synthase (Homo sapiens) (UniProt P48449); experiment: Inhibition of 2,3-oxidosqualene-lanosterol cyclase at 200 nM
T1 sequence (whole entry): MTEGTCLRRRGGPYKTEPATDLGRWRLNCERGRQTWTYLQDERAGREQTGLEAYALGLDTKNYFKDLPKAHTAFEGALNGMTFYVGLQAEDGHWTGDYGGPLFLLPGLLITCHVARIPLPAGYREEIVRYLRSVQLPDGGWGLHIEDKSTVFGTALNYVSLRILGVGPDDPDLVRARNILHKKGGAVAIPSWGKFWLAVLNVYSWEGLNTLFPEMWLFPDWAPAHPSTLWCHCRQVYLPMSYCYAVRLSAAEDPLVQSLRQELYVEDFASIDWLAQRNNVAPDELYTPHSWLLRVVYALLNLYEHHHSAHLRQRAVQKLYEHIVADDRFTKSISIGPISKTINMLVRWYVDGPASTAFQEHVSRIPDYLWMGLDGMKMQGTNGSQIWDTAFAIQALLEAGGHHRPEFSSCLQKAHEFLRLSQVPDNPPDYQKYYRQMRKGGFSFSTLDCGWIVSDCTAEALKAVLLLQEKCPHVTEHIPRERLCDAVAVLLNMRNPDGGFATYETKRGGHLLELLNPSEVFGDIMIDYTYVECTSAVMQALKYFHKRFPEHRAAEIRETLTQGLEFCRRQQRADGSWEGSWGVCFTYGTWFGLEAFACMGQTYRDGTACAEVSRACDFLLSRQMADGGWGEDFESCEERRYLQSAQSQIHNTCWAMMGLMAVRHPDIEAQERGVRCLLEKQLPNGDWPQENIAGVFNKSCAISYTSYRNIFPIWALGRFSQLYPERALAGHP
Procedure, shortened: (§1)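 HepG2 cells were incubated 24 h with compound in BME with 10% fetal calf serum, then labelled with [14C]mevalonate (7.4 kBq). Lipids were extracted with heptane/isopropanol and separated by TLC. [14C]cholesterol, MES and DES were identified against standards and quantified by phosphorimaging, scoring cholesterol synthesis inhibition together with MES/DES formation.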

Rattus norvegicus [2] = experiment: Inhibition of neosynthetized cholesterol synthesis in OFA rat lens at 2 mg/kg, po after 3 hrs; assay type: functional; settings: Lens of camera-type eye
Procedure, shortened: (§2)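 Male OFA rats dosed orally at 2 mg/kg. Sterol synthesis was labelled by ip [14C]mevalonate (370 kBq) for the final hour, giving 3 h or 8 h total exposure. Lens and liver lipids were extracted with isopropanol, separated by TLC, and cholesterol and MES radioactivity quantified by phosphorimaging. Cholesterol inhibition is relative to vehicle-treated rats, and MES as % of BIBB 515-treated rats (100%).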

Rattus norvegicus [3] = experiment: Inhibition of neosynthetized cholesterol synthesis in OFA rat liver at 2 mg/kg, po after 3 hrs; assay type: functional; procedure, shortened: as §2
Rattus norvegicus [4] = experiment: Induction of neosynthetized 2,3 mono-epoxysqualene synthesis in OFA rat lens at 2 mg/kg, po after 3 hrs relative to BIBB 515; assay type: functional, Lens of camera-type eye; procedure, shortened: as §2
Rattus norvegicus [5] = experiment: Induction of neosynthetized 2,3 mono-epoxysqualene synthesis in OFA rat lens at 2 mg/kg, po after 8 hrs relative to BIBB 515; assay type: functional, Lens of camera-type eye; procedure, shortened: as §2
[6] = Biodistribution in OFA rat eyes at 1 mg/kg, iv after 2 hrs; assay type: ADME, organism-based; set-up: dose 1 mg/kg, route intravenous; settings: eye, read-out: Drug uptake
Procedure, shortened: (§3)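 OFA rats (n = 10) dosed 1 mg/kg by iv bolus via penis vein in 10% DMA/90% PEG200. Plasma and tissue homogenates in borate buffer 0.1 M pH 11.5 were extracted with ethyl ether and analysed by LC. Plasma AUC was computed over 0–6 h.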

Rattus norvegicus [7] = experiment: Inhibition of neosynthetized cholesterol synthesis in OFA rat lens at 2 mg/kg, po after 8 hrs; assay type: functional; settings: Lens of camera-type eye; procedure, shortened: as §2
Rattus norvegicus [8] = experiment: Inhibition of neosynthetized cholesterol synthesis in OFA rat liver at 2 mg/kg, po after 8 hrs; assay type: functional; procedure, shortened: as §2
Rattus norvegicus [9] = experiment: Induction of neosynthetized 2,3 mono-epoxysqualene synthesis in OFA rat liver at 2 mg/kg, po after 8 hrs relative to BIBB 515; assay type: functional; procedure, shortened: as §2
Lanosterol synthase = target: T2, Lanosterol synthase (Homo sapiens, UniProt P48449); experiment: Inhibition of 2,3-oxidosqualene-lanosterol cyclase; procedure, shortened: as §1
T2 sequence (P48449 whole entry): T1 sequence (whole entry)

[10] = Biodistribution in OFA rat liver at 1 mg/kg, iv after 2 hrs; assay type: ADME, organism-based; set-up: dose 1 mg/kg, route intravenous; settings: read-out: Drug uptake; procedure, shortened: as §3
[11] = Metabolic stability in rat liver microsomes assessed as intrinsic clearance […]; assay type: ADME, Microsome
[12] = AUC (0 to 6 hrs) in OFA rat at 1 mg/kg, iv; assay type: ADME, organism-based; set-up: time < 6 hr, dose 1 mg/kg, route intravenous; settings: plasma; procedure, shortened: as §3
[13] = Biodistribution in OFA rat eyes at 1 mg/kg, iv after 6 hrs; assay type: ADME, organism-based; set-up: dose 1 mg/kg, route intravenous; settings: eye, read-out: Drug uptake; procedure, shortened: as §3
[14] = Biodistribution in OFA rat liver at 1 mg/kg, iv after 6 hrs; assay type: ADME, organism-based; set-up: dose 1 mg/kg, route intravenous; settings: read-out: Drug uptake; procedure, shortened: as §3
Rattus norvegicus [15] = experiment: Induction of neosynthetized 2,3 mono-epoxysqualene synthesis in OFA rat liver at 2 mg/kg, po after 3 hrs relative to BIBB 515; assay type: functional; procedure, shortened: as §2

O=C(N1CCN(Cc2ccc(-n3ccnc3)cc2)CC1)C(F)(F)F
Activity [1]: inactive

CN(C)Cc1cccc(-c2ccc(CCNS(=O)(=O)c3ccc(C#N)cc3)cc2)c1
Activity [1]: inactive

CN(C)Cc1ccc(CN2CCN(C(=O)c3ccc(OC(F)(F)F)cc3)CC2)cc1
inhibition in vivo at 2 mg/kg (Rattus norvegicus [2]): 64% | inhibition in vivo at 2 mg/kg (Rattus norvegicus [3]): 83% | Activity (Rattus norvegicus [4]): 175% | Activity (Rattus norvegicus [5]): 51% | concentration at 2 h [6]: 260 ng/g | inhibition in vivo at 2 mg/kg (Rattus norvegicus [7]): 66% | inhibition in vivo at 2 mg/kg (Rattus norvegicus [8]): 69% | Activity (Rattus norvegicus [9]): 241% | IC50 (Lanosterol synthase): 0.02 µM | concentration at 2 h [10]: 2420 ng/g | CLint scaled [11]: 3.6 mL/min/g | AUC(0-t) at 6 h [12]: 0.362 µg·h/mL | concentration at 6 h [13]: 194 ng/g | concentration at 6 h [14]: 1320 ng/g | Activity (Rattus norvegicus [15]): 100%

Clc1ccc(CN2CCN(Cc3ccc(-c4ccncc4)cc3)CC2)cc1
IC50 (Lanosterol synthase): 0.316 µM

O=C(c1ccc(Cl)cc1)N1CCC(=Cc2ccc(C3=NCCO3)cc2)CC1
inhibition in vivo at 2 mg/kg (Rattus norvegicus [2]): 79% | inhibition in vivo at 2 mg/kg (Rattus norvegicus [3]): 85% | Activity (Rattus norvegicus [4]): 100% | Activity (Rattus norvegicus [5]): 100% | concentration at 2 h [6]: < 10 ng/g | inhibition in vivo at 2 mg/kg (Rattus norvegicus [7]): 61% | inhibition in vivo at 2 mg/kg (Rattus norvegicus [8]): 40% | Activity (Rattus norvegicus [9]): 100% | concentration at 2 h [10]: 301 ng/g | CLint scaled [11]: 2.3 mL/min/g | AUC(0-t) at 6 h [12]: 1.03 µg·h/mL | concentration at 6 h [13]: < 10 ng/g | concentration at 6 h [14]: 169 ng/g | Activity (Rattus norvegicus [15]): 100%

O=S(=O)(c1ccc(Cl)cc1)N1CCN(Cc2cccc(-c3ccncc3)c2)CC1
IC50 (Lanosterol synthase): 0.5 µM

O=C(c1ccc(Cl)cc1)N1CCN(Cc2ccc(-n3cccn3)cc2)CC1
Activity [1]: inactive

O=C(c1ccc(Cl)cc1)N1CCN(Cc2ccc(-c3ccncc3)cc2)CC1
inhibition in vivo at 2 mg/kg (Rattus norvegicus [3]): 64% | IC50 (Lanosterol synthase): 0.003 µM | CLint scaled [11]: 6 mL/min/g | Activity (Rattus norvegicus [15]): 55%

CN(C)Cc1ccc(-c2ccc(CCNS(=O)(=O)c3ccc(C#N)cc3)cc2)cc1
inhibition in vivo at 2 mg/kg (Rattus norvegicus [3]): 47% | IC50 (Lanosterol synthase): 0.028 µM | CLint scaled [11]: 9.9 mL/min/g | Activity (Rattus norvegicus [15]): 6%

O=C(c1ccc(Cl)cc1)N1CCN(Cc2ccc(-c3ccn[nH]3)cc2)CC1
Activity [1]: inactive
